Results reported in ChEMBL document CHEMBL1135761, “Discovery of further pyrrolidine trans-lactams as inhibitors of human neutrophil elastase (HNE) with potential as development candidates and the crystal structure of HNE complexed with an inhibitor (GW475151)” (J Med Chem, 2002).

Test system: not listed separately
Assay: Pharmacokinetic parameter Tmax was reported in dog after oral administration
Type: ADME, organism-based, Canis lupus familiaris
Details: in vivo

Compound | Tmax
CC(C)[C@@H]1C(=O)N(S(C)(=O)=O)[C@@H]2CCN(C(=O)c3coc(CN4CCCC4)n3)[C@H]21.Cl | 30 min

Test system: not listed separately
Assay: Pharmacokinetic parameter Tmax was reported in dog after intravenous administration
Type: ADME, organism-based, Canis lupus familiaris
Details: in vivo

Compound | Tmax
CC(C)[C@@H]1C(=O)N(S(C)(=O)=O)[C@@H]2CCN(C(=O)c3coc(CN4CCCC4)n3)[C@H]21.Cl | 1.8 min

Test system: not listed separately
Assay: Pharmacokinetic parameter Varea in dog was reported in Cassette dosage
Type: ADME, organism-based, Canis lupus familiaris
Details: in vivo, read-out: Varea
Summary of the method: (§1)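 Dog cassette: the set of compounds was given intravenously into the femoral vein to a beagle dog at 0.2 mg/kg body weight per compound. Jugular blood was sampled from 5 min to 24 h postdose. Plasma was prepared by solid phase extraction, then analysed by HPLC with single ion monitoring MS using 0.1% formic acid in water:methanol (70:30).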

Compound | Vd
CC(C)C1C(=O)N(S(C)(=O)=O)C2CCN(C(=O)/C=C/CN3CCCCC3)C12 (stereo unspecified) | 3.3 L/kg
CCCN(C)Cc1ccc(C(=O)N2CCC3C2C(C(C)C)C(=O)N3S(C)(=O)=O)cc1 (stereo unspecified) | 7.6 L/kg

Target: T1, Cathepsin G (Homo sapiens, UniProt P08311)
T1 sequence (P08311 whole entry): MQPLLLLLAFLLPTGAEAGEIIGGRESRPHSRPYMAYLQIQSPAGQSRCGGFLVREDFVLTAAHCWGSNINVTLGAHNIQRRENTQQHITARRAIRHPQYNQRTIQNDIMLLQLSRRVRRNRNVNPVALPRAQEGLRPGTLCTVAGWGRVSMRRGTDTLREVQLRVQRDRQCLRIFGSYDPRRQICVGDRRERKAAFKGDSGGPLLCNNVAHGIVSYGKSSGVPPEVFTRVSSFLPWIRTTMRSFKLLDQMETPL
Assay: The compound was evaluated for its inhibitory activity against cathepsin G using selectivity assay
Details: not given

Compound | IC50
CC(C)[C@@H]1C(=O)N(S(C)(=O)=O)[C@@H]2CCN(C(=O)c3coc(CN4CCCC4)n3)[C@H]21.Cl | > 100 µM

Test system: not listed separately
Assay: Pharmacokinetic parameter clearance in dog was reported in Discrete dosage
Type: ADME, organism-based, Canis lupus familiaris
Details: plasma, read-out: Clp

Compound | clearance
CC(C)C1C(=O)N(S(C)(=O)=O)C2CCN(C(=O)/C=C/CN3CCCCC3)C12 (stereo unspecified) | 19 mL/min/kg
CCCN(C)Cc1ccc(C(=O)N2CCC3C2C(C(C)C)C(=O)N3S(C)(=O)=O)cc1 (stereo unspecified) | 197 mL/min/kg

Test system: Rattus norvegicus
Assay: pharmacokinetic parameter area under the curve (AUC) was reported in rat after intravenous administration
Type: ADME, organism-based
Details: in vivo
Summary of the method: (§2)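 Rats were dosed with the hydrochloride salt at 2 mg/kg intravenously and orally. Plasma pharmacokinetic parameters were derived from each route, and F was taken from the oral versus intravenous exposure. Some rat data were normalized from a 2.4 to a 2 mg/kg dose.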

Compound | AUC
CC(C)[C@@H]1C(=O)N(S(C)(=O)=O)[C@@H]2CCN(C(=O)c3coc(CN4CCCC4)n3)[C@H]21.Cl | 392 ng·h/mL

Test system: not listed separately
Assay: Oral bioavailability in rat
Type: ADME, organism-based
Details: in vivo
Summary of the method: as §2

Compound | bioavailability
CC(C)[C@@H]1C(=O)N(S(C)(=O)=O)[C@@H]2CCN(C(=O)c3coc(CN4CCCC4)n3)[C@H]21.Cl | 24%

Test system: not listed separately
Assay: Half life time in dog was reported in cassette dosage
Type: ADME, organism-based, Canis lupus familiaris
Details: in vivo
Summary of the method: as §1

Compound | half-life
CC(C)C1C(=O)N(S(C)(=O)=O)C2CCN(C(=O)/C=C/CN3CCCCC3)C12 (stereo unspecified) | 120 min
CCCN(C)Cc1ccc(C(=O)N2CCC3C2C(C(C)C)C(=O)N3S(C)(=O)=O)cc1 (stereo unspecified) | 42 min

Target: T2, Neutrophil elastase (Homo sapiens) (UniProt P08246)
T2 sequence (whole entry): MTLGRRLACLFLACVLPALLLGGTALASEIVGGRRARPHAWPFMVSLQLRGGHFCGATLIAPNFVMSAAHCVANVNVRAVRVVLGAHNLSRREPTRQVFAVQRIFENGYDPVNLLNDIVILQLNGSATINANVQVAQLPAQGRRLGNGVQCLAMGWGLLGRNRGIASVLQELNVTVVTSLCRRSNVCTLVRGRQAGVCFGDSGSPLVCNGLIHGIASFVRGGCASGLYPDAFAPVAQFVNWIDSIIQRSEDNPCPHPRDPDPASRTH
Details: Canis lupus familiaris; 2 mg/kg

Compound | inhibition
CC(C)[C@@H]1C(=O)N(S(C)(=O)=O)[C@@H]2CCN(C(=O)c3coc(CN4CCCC4)n3)[C@H]21.Cl | 100%

Test system: Rattus norvegicus
Assay: pharmacokinetic parameter area under the curve (AUC) was reported in rat after oral administration
Type: ADME, organism-based
Details: in vivo
Summary of the method: as §2

Compound | AUC
CC(C)[C@@H]1C(=O)N(S(C)(=O)=O)[C@@H]2CCN(C(=O)c3coc(CN4CCCC4)n3)[C@H]21.Cl | 93 ng·h/mL

Test system: not listed separately
Assay: pharmacokinetic parameter volume of distribution (Vd) was reported in dog after intravenous administration
Type: ADME, organism-based, Canis lupus familiaris
Details: in vivo, read-out: Vd area

Compound | Vd
CC(C)[C@@H]1C(=O)N(S(C)(=O)=O)[C@@H]2CCN(C(=O)c3coc(CN4CCCC4)n3)[C@H]21.Cl | 3.4 L/kg

Test system: not listed separately
Assay: Pharmacokinetic parameter Cmax was reported after in rat oral administration
Type: ADME, organism-based
Parameters: route oral
Details: in vivo
Summary of the method: as §2

Compound | Cmax
CC(C)[C@@H]1C(=O)N(S(C)(=O)=O)[C@@H]2CCN(C(=O)c3coc(CN4CCCC4)n3)[C@H]21.Cl | 147 ng/mL

Test system: Canis familiaris
Assay: pharmacokinetic parameter area under the curve (AUC) was reported in dog after intravenous administration
Type: ADME, organism-based, Canis lupus familiaris
Details: in vivo

Compound | AUC
CC(C)[C@@H]1C(=O)N(S(C)(=O)=O)[C@@H]2CCN(C(=O)c3coc(CN4CCCC4)n3)[C@H]21.Cl | 286 ng·h/mL

Target: T2, Neutrophil elastase (Homo sapiens)
Details: not given

Compound | k on
CC(C)[C@@H]1C(=O)N(S(C)(=O)=O)[C@@H]2CCN(C(=O)c3coc(CN4CCCC4)n3)[C@H]21.Cl | 30500 M⁻¹ s⁻¹

Target: Serine protease 1 (Homo sapiens, UniProt P07477)
Assay: The compound was evaluated for its inhibitory activity against trypsin using selectivity assay
Details: not given

Chain of Serine protease 1 (P07477 whole entry): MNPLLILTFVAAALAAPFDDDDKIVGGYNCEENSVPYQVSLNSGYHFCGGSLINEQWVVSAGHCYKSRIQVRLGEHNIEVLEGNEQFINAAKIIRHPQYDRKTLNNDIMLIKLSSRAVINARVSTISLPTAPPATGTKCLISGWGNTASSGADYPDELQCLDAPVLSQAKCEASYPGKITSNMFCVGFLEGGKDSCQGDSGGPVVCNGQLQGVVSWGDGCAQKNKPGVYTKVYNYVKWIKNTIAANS

Compound | IC50
CC(C)[C@@H]1C(=O)N(S(C)(=O)=O)[C@@H]2CCN(C(=O)c3coc(CN4CCCC4)n3)[C@H]21.Cl | > 100 µM

Test system: Canis familiaris
Assay: pharmacokinetic parameter area under the curve (AUC) was reported in dog after oral administration
Type: ADME, organism-based, Canis lupus familiaris
Details: in vivo

Compound | AUC
CC(C)[C@@H]1C(=O)N(S(C)(=O)=O)[C@@H]2CCN(C(=O)c3coc(CN4CCCC4)n3)[C@H]21.Cl | 308 ng·h/mL

Test system: not listed separately
Assay: Pharmacokinetic parameter Tmax was reported in rat after intravenous administration
Type: ADME, organism-based
Details: in vivo
Summary of the method: as §2

Compound | Tmax
CC(C)[C@@H]1C(=O)N(S(C)(=O)=O)[C@@H]2CCN(C(=O)c3coc(CN4CCCC4)n3)[C@H]21.Cl | 1.8 min

Target: Chymotrypsinogen A (Bos taurus, UniProt P00766)
Assay: The compound was evaluated for its inhibitory activity against Chymotrypsinogen using selectivity assay
Details: not given
Summary of the method: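 Selectivity counter-screen against chymotrypsin, run essentially per an earlier published protocol; inhibitor preincubated with enzyme for 15 min before activity read-out.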

Compound | IC50
CC(C)[C@@H]1C(=O)N(S(C)(=O)=O)[C@@H]2CCN(C(=O)c3coc(CN4CCCC4)n3)[C@H]21.Cl | 3 µM

Test system: not listed separately
Assay: Half life time in dog was reported in Discrete dosage
Type: ADME, organism-based, Canis lupus familiaris
Details: in vivo

Compound | half-life
CC(C)C1C(=O)N(S(C)(=O)=O)C2CCN(C(=O)/C=C/CN3CCCCC3)C12 (stereo unspecified) | 108 min
CCCN(C)Cc1ccc(C(=O)N2CCC3C2C(C(C)C)C(=O)N3S(C)(=O)=O)cc1 (stereo unspecified) | 12 min

Test system: not listed separately
Assay: Pharmacokinetic parameter clearance in dog was reported in Cassette dosage
Type: ADME, organism-based, Canis lupus familiaris
Details: plasma, read-out: Clp
Summary of the method: as §1

Compound | clearance
CC(C)C1C(=O)N(S(C)(=O)=O)C2CCN(C(=O)/C=C/CN3CCCCC3)C12 (stereo unspecified) | 20 mL/min/kg
CCCN(C)Cc1ccc(C(=O)N2CCC3C2C(C(C)C)C(=O)N3S(C)(=O)=O)cc1 (stereo unspecified) | 134 mL/min/kg

Target: T2, Neutrophil elastase (Homo sapiens)
Details: Canis lupus familiaris; Blood; 2 mg/kg

Compound | inhibition
CC(C)[C@@H]1C(=O)N(S(C)(=O)=O)[C@@H]2CCN(C(=O)c3coc(CN4CCCC4)n3)[C@H]21.Cl | 100%

Test system: not listed separately
Assay: Pharmacokinetic parameter Cmax was reported after in dog oral administration
Type: ADME, organism-based, Canis lupus familiaris
Parameters: route oral
Details: in vivo

Compound | Cmax
CC(C)[C@@H]1C(=O)N(S(C)(=O)=O)[C@@H]2CCN(C(=O)c3coc(CN4CCCC4)n3)[C@H]21.Cl | 138 ng/mL

Test system: not listed separately
Assay: Pharmacokinetic parameter Tmax was reported in rat after oral administration
Type: ADME, organism-based
Details: in vivo
Summary of the method: as §2

Compound | Tmax
CC(C)[C@@H]1C(=O)N(S(C)(=O)=O)[C@@H]2CCN(C(=O)c3coc(CN4CCCC4)n3)[C@H]21.Cl | 15 min

Test system: not listed separately
Assay: half life was reported in rat after oral administration
Type: ADME, organism-based
Details: in vivo
Summary of the method: as §2

Compound | half-life
CC(C)[C@@H]1C(=O)N(S(C)(=O)=O)[C@@H]2CCN(C(=O)c3coc(CN4CCCC4)n3)[C@H]21.Cl | 78 min

Test system: not listed separately
Assay: Oral bioavailability in dog
Type: ADME, organism-based, Canis lupus familiaris
Details: in vivo

Compound | bioavailability
CC(C)[C@@H]1C(=O)N(S(C)(=O)=O)[C@@H]2CCN(C(=O)c3coc(CN4CCCC4)n3)[C@H]21.Cl | 100%

Test system: not listed separately
Assay: half life was reported in rat after intravenous administration
Type: ADME, organism-based
Details: in vivo
Summary of the method: as §2

Compound | half-life
CC(C)[C@@H]1C(=O)N(S(C)(=O)=O)[C@@H]2CCN(C(=O)c3coc(CN4CCCC4)n3)[C@H]21.Cl | 24 min

Test system: not listed separately
Assay: pharmacokinetic parameter volume of distribution (Vd) was reported in rat after intravenous administration
Type: ADME, organism-based
Details: in vivo, read-out: Vd area
Summary of the method: as §2

Compound | Vd
CC(C)[C@@H]1C(=O)N(S(C)(=O)=O)[C@@H]2CCN(C(=O)c3coc(CN4CCCC4)n3)[C@H]21.Cl | 2.6 L/kg

Test system: not listed separately
Assay: half life was reported in dog after oral administration
Type: ADME, organism-based, Canis lupus familiaris
Details: in vivo

Compound | half-life
CC(C)[C@@H]1C(=O)N(S(C)(=O)=O)[C@@H]2CCN(C(=O)c3coc(CN4CCCC4)n3)[C@H]21.Cl | 84 min

Test system: not listed separately
Assay: half life was reported in dog after intravenous administration
Type: ADME, organism-based, Canis lupus familiaris
Details: in vivo

Compound | half-life
CC(C)[C@@H]1C(=O)N(S(C)(=O)=O)[C@@H]2CCN(C(=O)c3coc(CN4CCCC4)n3)[C@H]21.Cl | 60 min

Test system: not listed separately
Assay: Pharmacokinetic parameter Varea in dog was reported in Discrete dosage
Type: ADME, organism-based, Canis lupus familiaris
Details: in vivo, read-out: Varea

Compound | Vd
CC(C)C1C(=O)N(S(C)(=O)=O)C2CCN(C(=O)/C=C/CN3CCCCC3)C12 (stereo unspecified) | 2.7 L/kg
CCCN(C)Cc1ccc(C(=O)N2CCC3C2C(C(C)C)C(=O)N3S(C)(=O)=O)cc1 (stereo unspecified) | 3.5 L/kg
